Assay results from different studies.
Protocols differ between the studies behind these lines.
Target: Misshapen-like kinase 1 (MINK1, Homo sapiens, UniProt Q8N4C8)

SMILES	assay	setting	remaining binding
O=C(Nc1c[nH]nc1C(=O)NC1CCNCC1)c1cc(F)cc(F)c1	binding, competition with immobilised ligand	1 µM	93%
Cc1cnn2ncc(-c3ccnc(N(C)C)n3)c2c1	binding	1 µM	92%
CNC(=O)[C@@H]1CC[C@@H](n2c(-c3ccc4cnccc4c3)nc3ccc(C(=O)NCc4cccc(C(N)=O)c4)cc32)C1	binding, competition with immobilised ligand	1 µM	94%
O=C(c1ccc(Nc2nccc(-c3cc4ccccc4s3)n2)cc1)N1CCC(N2CCCC2)CC1	binding, competition with immobilised ligand	1 µM	57%
CN(C)c1nccc(-c2cnn3ncccc23)n1	binding	1 µM	81%
CC(=O)C1=C(C)N(c2cccc(C(F)(F)F)c2)C(=O)N[C@@H]1c1ccc(C#N)nc1	cell-free assay, competition with immobilised ligand	1 µM	100%
COc1cnc(Nc2cccc(S(N)(=O)=O)c2)nc1N1CCN(c2ccccc2)CC1	binding, competition with immobilised ligand	1 µM	76%
COc1ncc2cc3ccccc3nc2c1C#N	cell-free assay, competition with immobilised ligand	5 µM	99%
N[C@@H]1CCN(c2nccc(-c3cnn4ncccc34)n2)C1	binding	1 µM	96%
CCN1CCN(Cc2ccc(C(=O)Nc3ccc(C)c(Oc4ccc5c(c4)CC(=O)N5)c3)cc2C(F)(F)F)CC1	binding, competition with immobilised ligand	1 µM	100%
CSc1cccnc1N1CCN(Cc2nc3ccccc3[nH]2)CC1	cell-free assay, competition with immobilised ligand	1 µM	89%
C=CC(=O)N1CCC(C(=O)NCC(=O)N2CCN(c3nc(-c4cnc(N)nc4C(F)F)nc(N4CCOCC4)n3)CC2)CC1	binding, competition with immobilised ligand	1 µM	99%
Cc1c[nH]c2nccc(Oc3c(F)cc(Nc4cc(Cl)nc(N)n4)cc3F)c12	cell-free assay, competition with immobilised ligand	0.1 µM	100%
Nc1ncc2c(n1)-c1c([nH]c3ccc(C#CC4CC4)cc13)CCCC2	binding, competition with immobilised ligand	1 µM	94%
O=C(Nc1cccnn1)N1CC(C/C=C/c2cncc(Oc3ccc(C(F)(F)F)cn3)n2)C1	cell-free assay, competition with immobilised ligand	1 µM	100%
c1cnn2ncc(-c3ccnc(N4CCC45COC5)n3)c2c1	binding	1 µM	68%
O=C(O)[C@H]1[C@H](Cn2nnc3ccccc3c2=O)CC[C@@H]1C(=O)c1ccc(OCCC2CCOCC2)cc1	cell-free assay, competition with immobilised ligand	1 µM	100%
O=C(c1ccc(Nc2ncc(Cl)c(-c3ccc(Cl)s3)n2)cc1)N1CCC(N2CCCC2)CC1	binding, competition with immobilised ligand	1 µM	17%
COc1ccnn2ncc(-c3ccnc(N(C)C)n3)c12	binding	1 µM	81%
O=C(Nc1cnc(Oc2ccc(F)cc2)nc1)N1CCc2ncccc2[C@@H]1c1ccc(F)cc1	cell-free assay, competition with immobilised ligand	1 µM	100%
C[C@H]1CCN(c2nccc(-c3cnn4ncccc34)n2)C1	binding	1 µM	71%
O=C(c1ccc(Nc2ncc(Cl)c(-c3cc4ccccc4s3)n2)cc1)N1CCC(N2CCCC2)CC1	binding, competition with immobilised ligand	1 µM	42%
